Read-outs that look alike come from different tables or passages of the source.

One may read the IC50 as the concentration that gives 50% inhibition.

Assay [1] deals with cisplatin-resistant ovarian and testicular cancer cell lines. As to conditions: ref 9c; cited from earlier work.
Assay [2] relates to cancer and normal colon cells. As to conditions: both cell lines (cancer and normal colon cells); cited from earlier work.
In assay [3] the test system is HT-29 (human colon adenocarcinoma). In words: MTS cytotoxicity assay, HT-29 cells. The format is cell-based. In outline: (§1)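 Cells grown in McCoy's 5a with 10% FBS, 1% NEAA and 2% HEPES at 37 °C, 5% CO2, then seeded at 2000–5,000/well 24 h before dosing. Test compound in DMSO (<0.5% final) was given as six-point 4-fold serial dilutions for 24, 48 or 72 h. Read-out was MTS plus phenazine methosulphate for 3 h, OD490 versus DMSO controls. IC50 from curves; mean ± SE, three replications.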

The subject of assay [4] is Caco-2 (human epithelial colorectal adenocarcinoma). The assay can be described thus: MTS cytotoxicity assay, Caco-2 cells. The format is cell-based. (Tetrazolium dyes change colour on reduction, which living cells bring about.)
The subject of assay [5] is HCT-116 (human colon carcinoma). The assay can be described thus: MTS cytotoxicity assay, HCT-116 cells. It counts as cell-based. In outline: as §1
For assay [6], the system named is CCD-18Co (human colon fibroblasts). In words: MTS cytotoxicity assay, non-cancerous CCD-18Co cells. It counts as cell-based. In outline: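 Colon fibroblasts grown in EMEM with 10% FBS, 1% NEAA and 1% L-glutamine at 37 °C, 5% CO2; used at PDL 26–35. Seeded at 2000–5,000/well 24 h before dosing. Test compound in DMSO (<0.5% final) was given as six-point 4-fold serial dilutions for 24, 48 or 72 h. Read-out was MTS/phenazine methosulphate for 3 h, OD490 versus DMSO controls. IC50 from curves; mean ± SE, three replications.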

As for `Cc1ccnc2c1ccc1c(C)ccnc12.Cc1ccnc2c1ccc1c(C)ccnc12.O=S(=O)([O-])[O-].[O]=[V+2]` [metvan, bis(4,7-dimethyl-1,10-phenanthroline)sulfatooxovanadium(IV)], the “effectiveness against cisplatin-resistant cancer cell lines” value in assay [1] is recorded as “highly effective”.

`N.N.[Cl][Pt][Cl]` [Cisplatin]: in assay [2], the “inhibition of cell proliferation” value was “about 70%”.

As for `COc1cc([C@@H]2c3cc4c(cc3[C@@H](O[C@@H]3O[C@@H]5CO[C@@H](C)O[C@H]5[C@H](O)[C@H]3O)[C@H]3COC(=O)[C@H]23)OCO4)cc(OC)c1O` [Etoposide], the IC50 stood at 19.2 ± 0.8 µM in assay [3] (HT-29, 24 h, read-out: IC50 HT-29 24 hours); 17.3 ± 1.9 µM in assay [3] (HT-29, 48 h, read-out: IC50 HT-29 48 hours); 15.8 ± 2.4 µM in assay [3] (HT-29, 72 h, read-out: IC50 HT-29 72 hours); 47.6 ± 0.8 µM in assay [4] (Caco-2, 24 h, read-out: IC50 Caco-2 24 hours); 46.2 ± 1.9 µM in assay [4] (Caco-2, 48 h, read-out: IC50 Caco-2 48 hours); 40.9 ± 1.5 µM in assay [4] (Caco-2, 72 h, read-out: IC50 Caco-2 72 hours). Moreover, the IC50 in assay [5] (HCT-116, 24 h, read-out: IC50 HCT-116 24 hours) came to 40.8 ± 0.5 µM; in assay [5] (HCT-116, 48 h, read-out: IC50 HCT-116 48 hours), 36.2 ± 2 µM; in assay [5] (HCT-116, 72 h, read-out: IC50 HCT-116 72 hours), 38.4 ± 1.2 µM; in assay [6] (24 h, read-out: IC50 CCD-18Co 24 hours), 82.5 ± 3.1 µM; in assay [6] (48 h, read-out: IC50 CCD-18Co 48 hours), 79.2 ± 1.2 µM; in assay [6] (72 h, read-out: IC50 CCD-18Co 72 hours) it was 73.2 ± 1.9 µM.
